Assay results from ChEMBL document CHEMBL1125703, “Synthesis, hydrolysis rates, supercomputer modeling, and antibacterial activity of bicyclic tetrahydropyridazinones” (J Med Chem, 1991).

Experiments:
Format in all cases: ADME
Settings in all cases: buffer
[1] = Compound was evaluated for its hydrolysis at pH 9 half life period (T1/2)
Procedure, shortened: (§1)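 Alkaline hydrolysis, i.e. chemical reactivity of the lactam ring with hydroxide ion, followed by pH stat at the pH named in the line. Ionic strength (μ) was 0.5 and the temperature 35 °C. Pseudo-first-order rate constants and half-lives were obtained under these conditions. Some entries are single determinations.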

[2] = Compound was evaluated for its hydrolysis at pH 9 expressed as pseudo first order rate constant (K) (micro = 0.5); procedure, shortened: as §1
[3] = Compound was evaluated for its hydrolysis at pH 9 for half life period (T1/2); procedure, shortened: as §1
[4] = Compound was evaluated for its hydrolysis at pH 10 half-life period (T1/2); procedure, shortened: as §1
[5] = Compound was evaluated for its hydrolysis at pH 10 expressed as pseudo first order rate constant (K) (micro = 0.5); procedure, shortened: as §1

half-life [1] [min] | k [2] [h⁻¹] | half-life [3] [min] | half-life [4] [min] | k [5] [h⁻¹] | Compound
24 | 1.75 |  |  |  | CO/N=C(/C(=O)NC1CCN2CC(C#N)=C(C(=O)O)N2C1=O)c1csc(N)n1 (stereo not given)
57.6 | 0.724 |  |  |  | CO/N=C(\C(=O)NC1CN2CC(C(C)=O)=C(C(=O)O)N2C1=O)c1csc(N)n1 (stereo not given)
 | 3.16 | 13.2 |  |  | CO/N=C(/C(=O)NC1CCN2CC(C(C)=O)=C(C(=O)O)N2C1=O)c1csc(N)n1 (stereo not given)
2880 | 0.0144 |  | 285 | 0.146 | CO/N=C(/C(=O)NC1CCN2CC(C(=O)[O-])=C(C(=O)[O-])N2C1=O)c1csc(N)n1.[Na+].[Na+] (stereo not given)
 |  |  | 128 | 0.324 | CO/N=C(/C(=O)NC1CN2CC(C(=O)O)=C(C(=O)O)N2C1=O)c1csc(N)n1 (stereo not given)
 |  |  |  | 0.248 | CC1(C)S[C@@H]2[C@H](NC(=O)COc3ccccc3)C(=O)N2[C@H]1C(=O)O [PENICILLIN V]
24 | 1.73 |  |  |  | CO/N=C(/C(=O)NC1CN2CC(C#N)=C(C(=O)O)N2C1=O)c1csc(N)n1 (stereo not given)
